Laboratory results taken from ChEMBL document CHEMBL4351006, “A new exploration towards aminothiazolquinolone oximes as potentially multi-targeting antibacterial agents: Design, synthesis and evaluation acting on microbes, DNA, HSA and topoisomerase IV” (Eur J Med Chem, 2019).
Values after ≈ are worked out from the molar mass of the structure shown. Active and inactive are the calls of the source. The rule behind the calls is not given here.

How the values were obtained:
Staphylococcus aureus [1] = assay: Potentiation of cefixime-mediated antibacterial activity against methicillin resistant Staphylococcus aureus N315 assessed as cefixime MIC incubated for 24 hrs by two fold serial dilution method (reference value: 31.52 10^-3 mM); type: functional; settings: N315, 24 h
Staphylococcus aureus [2] = assay: Potentiation of cefixime-mediated antibacterial activity against Staphylococcus aureus assessed as cefixime MIC incubated for 24 hrs by two fold serial dilution method (reference value: 31.52 10^-3 mM); type: functional
Klebsiella pneumoniae [3] = assay: Potentiation of cefixime-mediated antibacterial activity against Klebsiella pneumoniae assessed as cefixime MIC incubated for 24 hrs by two fold serial dilution method (reference value: 15.76 10^-3 mM); type: functional
Candida tropicalis [4] = assay: Potentiation of fluconazole-mediated antifungal activity against Candida tropicalis assessed as fluconazole MIC incubated for 24 hrs by two fold serial dilution method (reference value: 26.12 10^-3 mM); type: functional
Candida albicans [5] = assay: Potentiation of fluconazole-mediated antifungal activity against Candida albicans assessed as fluconazole MIC incubated for 24 hrs by two fold serial dilution method (reference value: 13.06 10^-3 mM); type: functional
[6] = Cytotoxicity against human A549 cells assessed as cell viability upto 139.52 uM incubated for 24 hrs by MTT assay relative to control; type: cell-based; settings: read-out: Activity
Outline: (§1)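 MTT viability assay in A549 and BEAS-2B cells, with doxorubicin at 0.50 μM as positive control. Viability is plotted with standard deviation from three independent experiments.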

Escherichia coli [7] = assay: Antibacterial activity against Escherichia coli assessed as reduction in bacterial cell viability incubated for 24 hrs by two fold serial dilution method; type: functional
Outline: (§2)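 Broth two-fold serial dilution run to CLSI guidelines. Chloromycin, norfloxacin and fluconazole served as reference drugs.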

Aspergillus fumigatus = assay: Antifungal activity against Aspergillus fumigatus assessed as reduction in fungal cell viability incubated for 24 hrs by two fold serial dilution method; type: functional; outline: as §2
Albumin [8] = target: T1, Albumin (Homo sapiens, UniProt P02768); assay: Binding affinity to HSA assessed as change in gibbs free energy at 286 K by Van't Hoff plot analysis; type: ADME; settings: isolated protein
Calf thymus DNA [9] = assay: Binding affinity to calf thymus DNA by UV-visible spectrophotometric method; type: nucleic-acid assay; settings: Bos taurus
Candida albicans [10] = assay: Synergistic antifungal activity against Candida albicans assessed as FICI in presence of fluconazole incubated for 24 hrs by two fold serial dilution method
Albumin [11] = target: T1, Albumin; assay: Binding affinity to HSA assessed as binding constant at 298 K by fluorescence spectroscopy based Scatchard method; type: ADME; settings: isolated protein
Candida tropicalis [12] = assay: Antifungal activity against Candida tropicalis assessed as reduction in fungal cell viability in presence of fluconazole incubated for 24 hrs by two fold serial dilution method
Albumin [13] = target: T1, Albumin; assay: Binding affinity to HSA assessed as change in gibbs free energy at 310 K by Van't Hoff plot analysis; type: ADME; settings: isolated protein
Staphylococcus aureus [14] = assay: Potency index, ratio of MIC of chloromycin to MIC of compound for antibacterial activity against methicillin resistant Staphylococcus aureus N315 assessed as reduction in bacterial cell viability incubated for 24 hrs by two fold serial dilution method; type: functional
Albumin [15] = target: T1, Albumin; assay: Binding affinity to HSA assessed as binding constant at 286 K by fluorescence spectroscopy based Scatchard method; type: ADME; settings: isolated protein
Albumin [16] = target: T1, Albumin; assay: Binding affinity to HSA assessed as Stern-Volmer quenching constant at 298 K by fluorescence spectroscopy; type: ADME; settings: isolated protein
Candida tropicalis [17] = assay: Antifungal activity against Candida tropicalis assessed as reduction in fungal cell viability incubated for 24 hrs by two fold serial dilution method; type: functional; outline: as §2
Staphylococcus aureus [18] = assay: Induction of membrane permeabilization in methicillin resistant Staphylococcus aureus assessed as increase in fluorescence intensity at 12 times of MIC incubated for 2 hr by propidium iodide staining based fluorescence microscopy; type: functional, organism-based
Outline: (§3)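 MRSA cells were treated with the compound and stained with propidium iodide, which enters cells with damaged membranes and fluoresces on binding DNA. Fluorescence intensity was followed over time against untreated bacteria.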

Staphylococcus aureus [19] = assay: Antibacterial activity against Staphylococcus aureus ATCC 25923 assessed as reduction in bacterial cell viability incubated for 24 hrs by two fold serial dilution method; type: functional; settings: ATCC 25923, 24 h; outline: as §2
Pseudomonas aeruginosa [20] = assay: Antibacterial activity against Pseudomonas aeruginosa assessed as reduction in bacterial cell viability incubated for 24 hrs by two fold serial dilution method; type: functional; outline: as §2
Candida parapsilosis = assay: Antifungal activity against Candida parapsilosis ATCC 22019 assessed as reduction in fungal cell viability incubated for 24 hrs by two fold serial dilution method; settings: Lodderomyces parapsilosis, ATCC 22019, 24 h
Escherichia coli [21] = assay: Antibacterial activity against Escherichia coli ATCC 25922 assessed as reduction in bacterial cell viability incubated for 24 hrs by two fold serial dilution method; type: functional; settings: ATCC 25922, 24 h; outline: as §2
Staphylococcus aureus [22] = assay: Antibacterial activity against methicillin resistant Staphylococcus aureus assessed as change in drug resistance after 16 serial passages in presence of cefixime at 0.5 times of MIC incubated for 12 hrs by serial dilution method; type: functional, organism-based
Albumin [23] = target: T1, Albumin; assay: Binding affinity to HSA assessed as quenching constant at 310 K by fluorescence spectroscopy; type: ADME; settings: isolated protein
Klebsiella pneumoniae [24] = assay: Antibacterial activity against Klebsiella pneumoniae assessed as reduction in bacterial cell viability incubated for 24 hrs by two fold serial dilution method; type: functional; outline: as §2
Staphylococcus aureus [25] = assay: Antibacterial activity against methicillin resistant Staphylococcus aureus N315 assessed as reduction in bacterial cell viability in presence of cefixime incubated for 24 hrs by two fold serial dilution method; type: functional; settings: N315, 24 h
Albumin [26] = target: T1, Albumin; assay: Binding affinity to HSA assessed as change in enthalpy at 298 K by Van't Hoff plot analysis; type: ADME; settings: isolated protein
Calf thymus DNA [27] = assay: Competitive binding affinity to calf thymus DNA assessed as inhibition of binding of neutral red by UV-visible spectrophotometric method; type: nucleic-acid assay; settings: Bos taurus
Albumin [28] = target: T1, Albumin; assay: Binding affinity to HSA assessed as quenching constant at 298 K by fluorescence spectroscopy; type: ADME; settings: isolated protein
Candida tropicalis [29] = assay: Synergistic antifungal activity against Candida tropicalis assessed as FICI in presence of fluconazole incubated for 24 hrs by two fold serial dilution method
Staphylococcus aureus [30] = assay: Antibacterial activity against methicillin resistant Staphylococcus aureus assessed as fold change after 16 serial passages at 0.5 times of MIC incubated for 12 hrs by sequential passaging method; type: functional
Acinetobacter baumannii = assay: Antibacterial activity against Acinetobacter baumannii assessed as reduction in bacterial cell viability incubated for 24 hrs by two fold serial dilution method; type: functional; outline: as §2
Klebsiella pneumoniae [31] = assay: Synergistic antibacterial activity against Klebsiella pneumoniae assessed as FICI in presence of cefixime incubated for 24 hrs by two fold serial dilution method; type: functional
Candida albicans [32] = assay: Antifungal activity against Candida albicans assessed as reduction in fungal cell viability in presence of fluconazole incubated for 24 hrs by two fold serial dilution method
Pseudomonas aeruginosa [33] = assay: Antibacterial activity against Pseudomonas aeruginosa ATCC 27853 assessed as reduction in bacterial cell viability incubated for 24 hrs by two fold serial dilution method; type: functional; settings: ATCC 27853, 24 h; outline: as §2
Staphylococcus aureus [34] = assay: Antibacterial activity against Staphylococcus aureus assessed as reduction in bacterial cell viability incubated for 24 hrs by two fold serial dilution method; type: functional; outline: as §2
Staphylococcus aureus [35] = assay: Antibacterial activity against Staphylococcus aureus ATCC 29213 assessed as reduction in bacterial cell viability incubated for 24 hrs by two fold serial dilution method; type: functional; settings: ATCC 29213, 24 h; outline: as §2
Enterococcus faecalis = assay: Antibacterial activity against Enterococcus faecalis assessed as reduction in bacterial cell viability incubated for 24 hrs by two fold serial dilution method; type: functional; outline: as §2
Albumin [36] = target: T1, Albumin; assay: Binding affinity to HSA assessed as binding constant at 310 K by fluorescence spectroscopy based Scatchard method; type: ADME; settings: isolated protein
Staphylococcus aureus [37] = assay: Induction of membrane permeabilization in methicillin resistant Staphylococcus aureus assessed as increase in fluorescence intensity steady state at 12 times of MIC after 100 mins by propidium iodide staining based fluorescence microscopy; type: functional, organism-based; outline: as §3
Albumin [38] = target: T1, Albumin; assay: Binding affinity to HSA assessed as change in entropy at 298 K by Van't Hoff plot analysis; type: ADME; settings: isolated protein
[39] = Cytotoxicity against human BEAS2B cells assessed as cell viability upto 139.52 uM incubated for 24 hrs by MTT assay relative to control; type: cell-based; settings: BEAS-2B cells, read-out: Activity; outline: as §1
Albumin [40] = target: T1, Albumin; assay: Binding affinity to HSA assessed as Stern-Volmer quenching constant at 286 K by fluorescence spectroscopy; type: ADME; settings: isolated protein
Candida albicans [41] = assay: Antifungal activity against Candida albicans assessed as reduction in fungal cell viability incubated for 24 hrs by two fold serial dilution method; type: functional; outline: as §2
Staphylococcus aureus [42] = assay: Antibacterial activity against methicillin resistant Staphylococcus aureus N315 assessed as reduction in bacterial cell viability incubated for 24 hrs by two fold serial dilution method; type: functional; settings: N315, 24 h
Outline: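 MIC by two-fold serial dilution following CLSI, with chloromycin and norfloxacin as reference drugs.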

Klebsiella pneumoniae [43] = assay: Antibacterial activity against Klebsiella pneumoniae assessed as reduction in bacterial cell viability in presence of cefixime incubated for 24 hrs by two fold serial dilution method; type: functional
Staphylococcus aureus [44] = assay: Potency index, ratio of MIC of norfloxacin to MIC of compound for antibacterial activity against methicillin resistant Staphylococcus aureus N315 assessed as reduction in bacterial cell viability incubated for 24 hrs by two fold serial dilution method; type: functional
Candida albicans [45] = assay: Antifungal activity against Candida albicans ATCC 90023 assessed as reduction in fungal cell viability incubated for 24 hrs by two fold serial dilution method; type: functional; settings: ATCC 90023, 24 h; outline: as §2
Albumin [46] = target: T1, Albumin; assay: Binding affinity to HSA assessed as Stern-Volmer quenching constant at 310 K by fluorescence spectroscopy; type: ADME; settings: isolated protein
Staphylococcus aureus [47] = assay: Antibacterial activity against Staphylococcus aureus assessed as reduction in bacterial cell viability in presence of cefixime incubated for 24 hrs by two fold serial dilution method; type: functional
Albumin [48] = target: T1, Albumin; assay: Binding affinity to HSA assessed as change in gibbs free energy at 298 K by Van't Hoff plot analysis; type: ADME; settings: isolated protein
Albumin [49] = target: T1, Albumin; assay: Binding affinity to HSA assessed as quenching constant at 286 K by fluorescence spectroscopy; type: ADME; settings: isolated protein
Staphylococcus aureus [50] = assay: Synergistic antibacterial activity against Staphylococcus aureus assessed as FICI in presence of cefixime incubated for 24 hrs by two fold serial dilution method; type: functional

T1 sequence (P02768 whole entry): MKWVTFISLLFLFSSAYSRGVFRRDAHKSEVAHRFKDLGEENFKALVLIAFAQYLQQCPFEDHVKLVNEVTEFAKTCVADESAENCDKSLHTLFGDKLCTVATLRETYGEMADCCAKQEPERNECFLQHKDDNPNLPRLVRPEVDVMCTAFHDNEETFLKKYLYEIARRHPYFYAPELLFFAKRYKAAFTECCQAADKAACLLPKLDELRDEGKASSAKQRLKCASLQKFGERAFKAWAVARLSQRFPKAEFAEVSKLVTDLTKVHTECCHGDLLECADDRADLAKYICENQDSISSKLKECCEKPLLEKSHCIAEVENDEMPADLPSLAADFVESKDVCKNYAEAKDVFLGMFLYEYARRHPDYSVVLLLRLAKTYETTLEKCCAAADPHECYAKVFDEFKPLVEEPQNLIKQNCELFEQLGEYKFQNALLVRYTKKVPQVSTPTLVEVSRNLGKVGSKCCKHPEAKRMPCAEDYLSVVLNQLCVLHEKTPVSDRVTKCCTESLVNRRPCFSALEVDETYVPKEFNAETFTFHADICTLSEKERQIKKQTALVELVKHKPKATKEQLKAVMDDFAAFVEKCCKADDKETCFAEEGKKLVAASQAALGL

## C=CC1=C(C(=O)O)N2C(=O)[C@@H](NC(=O)/C(=N\OCC(=O)O)c3csc(N)n3)[C@H]2SC1 [CEFIXIME]
Staphylococcus aureus [1]
  MIC: 3.94 µM
Staphylococcus aureus [2]
  MIC: 7.88 µM
Klebsiella pneumoniae [3]
  MIC: 7.88 µM
Candida tropicalis [4]
  MIC: 26.1 µM
Candida albicans [5]
  MIC: 3.26 µM

## CCn1cc(-c2csc(N)n2)c(=O)c2cc(F)c(N3CCN(C/C(C)=N/OC)CC3)cc21
[6]
  viability at 24 h: > 75%
Escherichia coli [7]
  MIC: 70 µM (≈ 32.1 µg/mL)
Aspergillus fumigatus
  MIC: 35 µM (≈ 16 µg/mL)
Albumin [8]
  deltaG: -27.231 kJ/mol
Calf thymus DNA [9]
  K: 2.51 ×10⁴ L/mol
Candida albicans [10]
  fractional inhibitory concentration index (FICI): 0.281
Albumin [11]
  Kb: 1.63 ×10⁵ L/mol
Candida tropicalis [12]
  MIC: 17.4 µM
Albumin [13]
  deltaG: -27.081 kJ/mol
Staphylococcus aureus [14]
  Ratio: 5
Albumin [15]
  Kb: 1.81 ×10⁵ L/mol
Albumin [16]
  KSV: 1.79 ×10⁵ L/mol
Candida tropicalis [17]
  MIC: 70 µM (≈ 32.1 µg/mL)
Staphylococcus aureus [18]
  Activity: Active
Staphylococcus aureus [19]
  MIC: 17 µM (≈ 7.8 µg/mL)
Pseudomonas aeruginosa [20]
  MIC: 70 µM (≈ 32.1 µg/mL)
Candida parapsilosis
  MIC: 70 µM (≈ 32.1 µg/mL)
Escherichia coli [21]
  MIC: 35 µM (≈ 16 µg/mL)
Staphylococcus aureus [22]
  Activity: inactive
Albumin [23]
  Kq: 2.45 ×10¹³ L/mol/s
Klebsiella pneumoniae [24]
  MIC: 70 µM (≈ 32.1 µg/mL)
Staphylococcus aureus [25]
  MIC: 4.36 µM
Albumin [26]
  deltaH: -29.018 kJ/mol
Calf thymus DNA [27]
  Activity: Active
Albumin [28]
  Kq: 2.8 ×10¹³ L/mol/s
Candida tropicalis [29]
  fractional inhibitory concentration index (FICI): 1.25
Staphylococcus aureus [30]
  fold change (FC): inactive
Acinetobacter baumannii
  MIC: 279 µM (≈ 128 µg/mL)
Klebsiella pneumoniae [31]
  fractional inhibitory concentration index (FICI): 0.625
Candida albicans [32]
  MIC: 2.18 µM
Pseudomonas aeruginosa [33]
  MIC: 35 µM (≈ 16 µg/mL)
Staphylococcus aureus [34]
  MIC: 35 µM (≈ 16 µg/mL)
Staphylococcus aureus [35]
  MIC: 140 µM (≈ 64.2 µg/mL)
Enterococcus faecalis
  MIC: 70 µM (≈ 32.1 µg/mL)
Albumin [36]
  Kb: 1.44 ×10⁵ L/mol
Staphylococcus aureus [37]
  Activity: Active
Albumin [38]
  deltaS: -6.247 J/mol.K
[39]
  viability at 24 h: > 75%
Albumin [40]
  KSV: 1.89 ×10⁵ L/mol
Candida albicans [41]
  MIC: 70 µM (≈ 32.1 µg/mL)
Staphylococcus aureus [42]
  MIC: 9 µM (≈ 4.13 µg/mL)
Klebsiella pneumoniae [43]
  MIC: 8.72 µM
Staphylococcus aureus [44]
  Ratio: 2
Candida albicans [45]
  MIC: 17 µM (≈ 7.8 µg/mL)
Albumin [46]
  KSV: 1.57 ×10⁵ L/mol
Staphylococcus aureus [47]
  MIC: 8.72 µM
Albumin [48]
  deltaG: -27.156 kJ/mol
Albumin [49]
  Kq: 2.95 ×10¹³ L/mol/s
Staphylococcus aureus [50]
  fractional inhibitory concentration index (FICI): 0.5
